# Bioassay records from PubChem.
# In the library only some 2.5% were active in any assay of this set; here they are far more common.
# SIRT5 block = blocks human SIRT5 desuccinylation of peptide; inhibition, % at 15 µM; Q9NXA8; 1.1% of 330,000 active; Purified SirT5, succinyl-peptide AMC, trypsin-coupled fluorescence; in the data active = inhibition above about 15%; inconclusive = no clear call, values can overlap the other calls
# PglD inh = inhibitors of Campylobacter jejuni PglD acetyltransferase. purified PglD enzyme, DTNB colorimetric CoA detection. inhibition, % at 12.5 µM. 0.098% of 360,000 active. AID 602405; in the data active = inhibition above about 16%, passing the limit was not always enough; inconclusive = no clear call, values can overlap the other calls
# DENV2 CPE = protects cells from dengue virus 2 cytopathic effect; DENV2-infected cells, cytopathic effect rescue, plate reader; CPE inhibition, % at 9.99 µM; 1.7% of 350,000 active; in the data active = CPE inhibition above about 20%, passing the limit was not always enough; inconclusive = no clear call, values can overlap the other calls; tested in BHK-21 cells;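 also: 0% = median of neutral control wells and 100% = median of positive control wells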
# ERAP1 inh = inhibitors of human ERAP1 aminopeptidase; Q9NZ08; recombinant ERAP1, Leu-AMC fluorescence, 60 min; inhibition, % at 10.7 µM; 0.15% of 340,000 active;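 active = mean replicate inhibition of at least 30%, or all replicates individually reaching that 30% level; inactive = mean below 30% and not every replicate reaching it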;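 also: 0% = neutral control wells and 100% = L-leucinethiol positive control wells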
# Target sequence (Q9NZ08 whole entry, looked up): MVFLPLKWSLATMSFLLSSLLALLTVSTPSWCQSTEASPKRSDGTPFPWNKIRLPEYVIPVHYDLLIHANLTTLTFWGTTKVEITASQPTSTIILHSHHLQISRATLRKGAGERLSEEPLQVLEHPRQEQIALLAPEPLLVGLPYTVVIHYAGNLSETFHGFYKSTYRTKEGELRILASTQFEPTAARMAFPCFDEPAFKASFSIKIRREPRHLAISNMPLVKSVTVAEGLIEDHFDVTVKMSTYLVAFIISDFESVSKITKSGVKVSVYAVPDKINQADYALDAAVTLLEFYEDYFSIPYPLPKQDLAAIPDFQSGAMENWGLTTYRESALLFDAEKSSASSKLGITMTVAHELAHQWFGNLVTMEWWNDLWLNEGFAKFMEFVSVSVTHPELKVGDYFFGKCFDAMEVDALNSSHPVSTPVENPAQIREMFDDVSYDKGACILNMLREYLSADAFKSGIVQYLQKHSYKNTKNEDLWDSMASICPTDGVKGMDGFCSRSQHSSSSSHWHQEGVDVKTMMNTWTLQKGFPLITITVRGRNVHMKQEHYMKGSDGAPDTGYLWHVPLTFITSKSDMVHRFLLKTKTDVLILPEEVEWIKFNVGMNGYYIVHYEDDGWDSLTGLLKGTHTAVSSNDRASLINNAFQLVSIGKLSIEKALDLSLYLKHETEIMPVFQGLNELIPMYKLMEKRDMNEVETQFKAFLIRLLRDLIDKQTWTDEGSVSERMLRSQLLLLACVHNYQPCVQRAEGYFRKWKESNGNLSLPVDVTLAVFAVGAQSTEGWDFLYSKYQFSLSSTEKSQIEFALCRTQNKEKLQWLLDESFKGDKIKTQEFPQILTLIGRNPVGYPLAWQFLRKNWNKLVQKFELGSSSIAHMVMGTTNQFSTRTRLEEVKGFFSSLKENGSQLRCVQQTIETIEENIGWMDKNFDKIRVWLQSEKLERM
# E-selectin induc = E-selectin induction on HUVECs. HUVEC E-selectin immunofluorescence imaging; normalized: neutral wells 0, TNF-alpha wells 100. activation, % at 7.58 µM. 0.37% of 260,000 active. AID 686992;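 active = mean E-selectin-positive cell signal at least 10% of the positive control, reached in at least 60% of replicates, without over 20% cell loss; inconclusive = no rule given, readout overlaps actives, possibly toxicity-flagged; inactive = the rest, including those meeting only one limit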
#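 Read-out: % PE-positive cells | Test system: HUVEC | Doses: One compound dose added by pin transfer | Buffer or medium: EGM-2 over gelatin coat | Signal: Immunofluorescence imaging | Benchmarks: TNF-alpha, DMSO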
# * marks the source's active call; other numbers are inactive results; ? = inconclusive; . = not tested or not shown; ! = not active in a repeat.
SMILES,SIRT5 block,PglD inh,DENV2 CPE,ERAP1 inh,E-selectin induc
COc1ccc(Cl)cc1-c1cc(C(=O)N[C@H](C)c2ccccc2)[nH]n1,-4,0,74*,2,0
Cc1sc2ncnc(N3CCC(C(=O)Nc4ccc(Cl)cc4Cl)CC3)c2c1C,-1,.,30*,0,0
C=CCn1c(=N)n(CC(=O)c2ccc(Br)s2)c2ccccc21,-3,-7,-10,0,69*
CCCNC(=O)N1C[C@@H]2N[C@H](C1)C2c1ccc(-c2ccc(OC)cc2)cc1 (stereo partly specified),.,.,32*!,.,0
O=C(Nc1cccc2[nH]ncc12)NS(=O)(=O)c1ccccc1,7,-4,-3,1,0
C[C@@H]1CN([C@H](C)CO)C(=O)c2cccc(NC(=O)c3ccc(-c4nccs4)cc3)c2O[C@H]1CN(C)C(=O)Nc1ccc(F)cc1,4,-1,-7,-1,24
O=C(CC(C(=O)O)c1ccc(Cl)cc1)c1ccc(Br)cc1 (stereo unspecified),17*,2,0,-2,0
Cc1ccc(Cn2c(O)c(N=NC(=S)Nc3ccccc3F)c3ccccc32)cc1,18*,.,-10,-2,-1
COC(=O)C1(C(=O)OC)c2ncccc2N(S(=O)(=O)c2ccc(C)cc2)C1CC(=O)c1ccccc1 (stereo unspecified),-2,.,21*,-4,0
CC(=O)NC(CC(=O)NNC(=O)C(C)Oc1ccccc1F)c1ccccc1 (stereo unspecified),-5,.,?,4,.
C[C@@H]1CN([C@H](C)CO)C(=O)c2cc(NS(=O)(=O)c3ccccc3)ccc2O[C@@H](C)CCCCO[C@@H]1CN(C)C(=O)NC1CCCCC1,2,0,75*,3,0
O=C(Nc1ccc2c(c1)[C@H]1C[C@H](CC(=O)N3CCc4ccccc4C3)O[C@H](CO)[C@H]1O2)Nc1ccccc1F,15*,3,3,2,-1
COc1ccc(NC(=O)Nc2cccc3c2O[C@H](CN(C)Cc2ccncc2)[C@H](C)CN([C@@H](C)CO)C3=O)cc1,-1,22*,.,4,.
CCS(=O)(=O)N1CCC2(CC1)CN(S(=O)(=O)c1cn(C)cn1)[C@@H](CO)c1[nH]c3cc(OC)ccc3c12,-3,.,9,0,0
CNC(=O)C[C@@H]1CC[C@@H]2[C@H](COC[C@H](O)CN2C(=O)c2ccccn2)O1,-1,-1,69*,-6,0
O=C(CSc1ncccn1)N/N=C/c1cccc([N+](=O)[O-])c1,.,0,.,.,.
COc1ccc(C)cc1N(CC(=O)N1CCOCC1)S(C)(=O)=O,-6,0,-3,-2,0
COc1ccc(OC)c(NC(=O)C2CCN(C(=O)c3cccs3)CC2)c1,22*,.,14,7,-7
CC(=O)OCC(C)n1[nH]c2ccccc2c1=O (stereo unspecified),40*,1,-9,13,0
O=C(NCCN1CCOCC1)c1ccc(Cl)c(S(=O)(=O)NCc2ccccc2)c1,-16,0,3,-4,0
C[C@H](CO)N1C[C@H](C)[C@H](CN(C)S(C)(=O)=O)Oc2ccc(NS(=O)(=O)c3ccc(F)cc3)cc2CC1=O,1,0,-1,3,0
Cc1ccc(SC(C)C(=O)NCc2ccncc2)cc1 (stereo unspecified),0,0,3,82*,-2
COc1ccccc1CCC(=O)Nc1ccc2c(c1)c(=O)n(C)n2Cc1ccc(F)cc1,.,4,6,2,2
C[C@]12c3[nH]c4cc(-c5ccco5)ccc4c3CCN1C(=O)[C@@H](CC(=O)NCCc1ccccn1)C[C@@H]2C(=O)N1CCOCC1,-10,-1,50*,-3,.
O=C(CNC(=O)c1ccccc1F)NCCN1C(=O)S/C(=C\c2ccccc2Cl)C1=O,-1,1,81*,2,.
SMILES,SIRT5 block,PglD inh,DENV2 CPE,ERAP1 inh,E-selectin induc
COCC(=O)N(C)C[C@H]1Oc2ncc(C#Cc3cccnc3)cc2C(=O)N([C@H](C)CO)C[C@H]1C,1,0,24*,-1,1
CCCCOC(=O)CSc1nnc(N)s1,.,2,.,.,.
COc1cccc(-c2cc(C(=O)N/N=C/c3cccc(OC)c3OC)c3ccccc3n2)c1,-6,.,-1,-1,1
CN(Cc1ccccc1)C(=O)c1nc[nH]c1C(=O)N1CCN(C(=O)OC(C)(C)C)CC1,.,0,42*,-2,0
CO[C@@H]1CN(C)C(=O)c2ccc(NC(=O)c3cccc(F)c3)cc2OC[C@H](C)N(C(C)=O)C[C@H]1C,1,-3,2,0,0
COc1cccc(NS(=O)(=O)c2ccc3c(c2)CCCN3C(C)=O)c1,-1,.,-1,-1,.
C[C@H](CO)N1C[C@H](C)[C@@H](CN(C)C(=O)Cc2ccccc2)OCCCC[C@H](C)Oc2ccc(NC(=O)Nc3cccc4ccccc34)cc2C1=O,10,-1,24*,1,0
C[C@@H]1CN([C@H](C)CO)S(=O)(=O)c2ccc(/C=C/c3ccccc3)cc2O[C@H]1CN(C)C(=O)Nc1cc(F)ccc1F,23*,0,19,0,0
CN(C)C(=O)[C@@H]1[C@@H](CO)[C@@H]2Cn3c(ccc(C4=CCCCC4)c3=O)[C@H]1N2C,-22,0,-2,0,1
C[C@@H]1CN([C@@H](C)CO)C(=O)c2cc(NS(=O)(=O)c3ccc(Cl)cc3)ccc2O[C@H]1CN(C)CC1CC1,2,3,29*,-4,0
C[C@@H]1CCCCO[C@@H](CN(C)Cc2ccc(Cl)c(Cl)c2)[C@H](C)CN([C@@H](C)CO)C(=O)c2cc(NS(=O)(=O)c3cccs3)ccc2O1,25*,-2,-32,-3,0
C[C@H]1CN([C@@H](C)CO)S(=O)(=O)c2ccc(C3=CCCCC3)cc2O[C@@H]1CN(C)C(=O)c1ccc(F)cc1,16*,-5,6,5,0
O=C(NC(Cc1ccccc1)c1nc2ccccc2[nH]1)c1cccc([N+](=O)[O-])c1 (stereo unspecified),.,.,.,-3,83*
O=C(N/N=C/c1ccc([N+](=O)[O-])o1)c1ccncc1,2,-3,2,4,0
COc1cc2c(cc1OC)C1Cc3ccc(OC)c(OC)c3CN1CC2 (stereo unspecified),.,2,.,.,.
Cc1ccc2nc(=O)c(NNc3ccccc3)cnc2c1,2,.,-2,9,178*
O=C(CN1C(=O)C2C3CC(C(Br)C3Br)C2C1=O)Nc1ccc(C(=O)O)cc1 (stereo unspecified),23*,1,2,.,0
C[C@@H]1CN([C@H](C)CO)S(=O)(=O)c2ccc(C3=CCCCC3)cc2O[C@@H]1CN(C)C(=O)CN(C)C,-4,12,-6,-8,0
CN1c2ccc(-c3ccc(F)cc3)cc2[C@@H]2[C@@H](CCN2C(=O)c2ccncc2)[C@H]1CO,-4,-3,-5,-4,1
